Values after ≈ are worked out from the molar mass of the structure shown.

Type in all cases: functional
Assay [1] has as its system Escherichia coli. Nature of the assay: Antibacterial activity against Escherichia coli after 24 hrs by microbroth dilution method. The method in brief: (§1)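 Tested by CLSI-standard broth microdilution against a panel of eleven bacterial strains, Gram-positive and Gram-negative, including MRSA.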
In general terms: Broth dilution looks for growth in wells or tubes with falling amounts of substance.

Assay [2] concerns Escherichia coli. The assay is described as follows: Antibacterial activity against Escherichia coli ATCC 25922 after 24 hrs by microbroth dilution method. The note with it: ATCC 25922, 24 h. An outline of the steps: as §1
Assay [3] has as its system Staphylococcus aureus. Nature of the assay: Antibacterial activity against Staphylococcus aureus after 24 hrs by microbroth dilution method. The method in brief: as §1
Another assay relates to Enterococcus faecalis. The assay is described as follows: Antibacterial activity against Enterococcus faecalis after 24 hrs by microbroth dilution method. The method in brief: as §1
Assay [4] has as its system Pseudomonas aeruginosa. The assay is described as follows: Antibacterial activity against Pseudomonas aeruginosa ATCC 27853 after 24 hrs by microbroth dilution method. The note with it: ATCC 27853, 24 h. The method in brief:
as §1

The subject of assay [5] is Aspergillus fumigatus. Nature of the assay: Potency index, ratio of fluconazole MIC to compound MIC for antifungal activity against Aspergillus fumigatus.
The subject of assay [6] is Aspergillus fumigatus. Nature of the assay: Antifungal activity against Aspergillus fumigatus after 24 hrs by microbroth dilution method.
The next assay deals with Acinetobacter baumannii. The assay is described as follows: Antibacterial activity against Acinetobacter baumannii after 24 hrs by microbroth dilution method. An outline of the steps: as §1
Assay [7] concerns Pseudomonas aeruginosa. The assay is described as follows: Antibacterial activity against Pseudomonas aeruginosa after 24 hrs by microbroth dilution method. An outline of the steps:
as §1

In a further assay the test system is Klebsiella pneumoniae. Nature of the assay: Antibacterial activity against Klebsiella pneumoniae after 24 hrs by microbroth dilution method. The method in brief:
as §1

Assay [8] relates to Staphylococcus aureus. Nature of the assay: Antibacterial activity against Staphylococcus aureus ATCC 25923 after 24 hrs by microbroth dilution method. The note with it: ATCC 25923, 24 h. An outline of the steps:
as §1

The subject of assay [9] is Staphylococcus aureus. The assay is described as follows: Antibacterial activity against methicillin resistant Staphylococcus aureus after 24 hrs by microbroth dilution method. An outline of the steps: as §1
Assay [10] concerns Staphylococcus aureus. Nature of the assay: Antibacterial activity against Staphylococcus aureus ATCC 29213 after 24 hrs by microbroth dilution method. The note with it: ATCC 29213, 24 h. The method in brief:
as §1

As a reminder, the MIC is the lowest concentration found to suppress growth. Regarding `O=[N+]([O-])c1ccc(C(Nc2ncccn2)P(=O)(O)O)cc1` (stereo not given), the minimal inhibitory concentration (MIC) is 128 µg/mL (≈ 413 µM) in the assay on Escherichia coli [1]; 128 µg/mL (≈ 413 µM) in the assay on Escherichia coli [2]; 128 µg/mL (≈ 413 µM) against Staphylococcus aureus [3]; 128 µg/mL (≈ 413 µM) with Enterococcus faecalis; 256 µg/mL (≈ 825 µM) in the assay on Pseudomonas aeruginosa [4]; more than 16 µg/mL against Aspergillus fumigatus [6]. For the same compound, the MIC against Acinetobacter baumannii worked out at 256 µg/mL (≈ 825 µM); with Pseudomonas aeruginosa [7], 128 µg/mL (≈ 413 µM); in the assay on Klebsiella pneumoniae, 256 µg/mL (≈ 825 µM); against Staphylococcus aureus [8], 128 µg/mL (≈ 413 µM); against Staphylococcus aureus [9], 128 µg/mL (≈ 413 µM); against Staphylococcus aureus [10], 128 µg/mL (≈ 413 µM). Further, in the assay on Aspergillus fumigatus [5], the Ratio was 16.

As to `CCOP(=O)(OCC)C(Nc1ncccn1)c1c[nH]c2ccccc12` (stereo not given), the MIC with Escherichia coli [1] is 256 µg/mL (≈ 710 µM); against Escherichia coli [2], 256 µg/mL (≈ 710 µM); against Staphylococcus aureus [3], 256 µg/mL (≈ 710 µM); in the assay on Enterococcus faecalis, 256 µg/mL (≈ 710 µM); in the assay on Pseudomonas aeruginosa [4], 256 µg/mL (≈ 710 µM); in the assay on Aspergillus fumigatus [6], more than 16 µg/mL. Moreover, the minimal inhibitory concentration (MIC) in the assay on Acinetobacter baumannii amounted to 128 µg/mL (≈ 355 µM); against Pseudomonas aeruginosa [7], 256 µg/mL (≈ 710 µM); in the assay on Klebsiella pneumoniae it was 64 µg/mL (≈ 178 µM); with Staphylococcus aureus [8], 256 µg/mL (≈ 710 µM); against Staphylococcus aureus [9] it was 4 µg/mL (≈ 11.1 µM); against Staphylococcus aureus [10], 128 µg/mL (≈ 355 µM). Further, the Ratio in the assay on Aspergillus fumigatus [5] was found to be 16.

Compound `OC(Cn1cncn1)(Cn1cncn1)c1ccc(F)cc1F` [FLUCONAZOLE] came in with an MIC against Aspergillus fumigatus [6] of more than 16 µg/mL.

`CCOP(=O)(OCC)C(Nc1ncccn1)c1ccc(C)cc1` (stereo not given): the minimum inhibitory concentration (MIC) was 256 µg/mL (≈ 763 µM) in the assay with Escherichia coli [1]; 128 µg/mL (≈ 382 µM) with Escherichia coli [2]; 256 µg/mL (≈ 763 µM) against Staphylococcus aureus [3]; 8 µg/mL (≈ 23.9 µM) with Enterococcus faecalis; 64 µg/mL (≈ 191 µM) against Pseudomonas aeruginosa [4]; more than 16 µg/mL against Aspergillus fumigatus [6]. The MIC was determined as 128 µg/mL (≈ 382 µM) against Acinetobacter baumannii; 256 µg/mL (≈ 763 µM) against Pseudomonas aeruginosa [7]; 128 µg/mL (≈ 382 µM) against Klebsiella pneumoniae; 16 µg/mL (≈ 47.7 µM) against Staphylococcus aureus [8]; 128 µg/mL (≈ 382 µM) against Staphylococcus aureus [9]; 256 µg/mL (≈ 763 µM) in the assay with Staphylococcus aureus [10]. Further, the Ratio with Aspergillus fumigatus [5] was 16.

For the compound `CCn1cc(C(=O)O)c(=O)c2cc(F)c(N3CCNCC3)cc21` [NORFLOXACIN], the MIC with Escherichia coli [1] turned out to be 16 µg/mL (≈ 50.1 µM); against Escherichia coli [2], 8 µg/mL (≈ 25.1 µM); in the assay with Staphylococcus aureus [3], 0.5 µg/mL (≈ 1.57 µM); against Enterococcus faecalis it was 4 µg/mL (≈ 12.5 µM); against Pseudomonas aeruginosa [4], 0.5 µg/mL (≈ 1.57 µM); against Acinetobacter baumannii, 8 µg/mL (≈ 25.1 µM). The minimum inhibitory concentration (MIC) was found to be 2 µg/mL (≈ 6.26 µM) with Pseudomonas aeruginosa [7]; 4 µg/mL (≈ 12.5 µM) against Klebsiella pneumoniae; 1 µg/mL (≈ 3.13 µM) in the assay with Staphylococcus aureus [8]; 8 µg/mL (≈ 25.1 µM) in the assay on Staphylococcus aureus [9]; 2 µg/mL (≈ 6.26 µM) against Staphylococcus aureus [10].

For `CCCCc1nc(Cl)c(C(Nc2ncccn2)P(=O)(OCC)OCC)n1CCC` (stereo not given), the MIC was 256 µg/mL (≈ 577 µM) in the assay on Escherichia coli [1]; 128 µg/mL (≈ 288 µM) against Escherichia coli [2]; 256 µg/mL (≈ 577 µM) with Staphylococcus aureus [3]; 128 µg/mL (≈ 288 µM) with Enterococcus faecalis; 128 µg/mL (≈ 288 µM) against Pseudomonas aeruginosa [4]; more than 16 µg/mL against Aspergillus fumigatus [6]. For the same compound, the MIC worked out at 64 µg/mL (≈ 144 µM) in the assay with Acinetobacter baumannii; 128 µg/mL (≈ 288 µM) against Pseudomonas aeruginosa [7]; 64 µg/mL (≈ 144 µM) in the assay with Klebsiella pneumoniae; 64 µg/mL (≈ 144 µM) with Staphylococcus aureus [8]; 8 µg/mL (≈ 18 µM) against Staphylococcus aureus [9]; 128 µg/mL (≈ 288 µM) in the assay with Staphylococcus aureus [10]. Besides, the Ratio in the assay with Aspergillus fumigatus [5] was 16.

For `C#CCn1c(CCCC)nc(Cl)c1C(Nc1ncccn1)P(=O)(OCC)OCC` (stereo not given), the MIC was 256 µg/mL (≈ 582 µM) against Escherichia coli [1]; 128 µg/mL (≈ 291 µM) in the assay with Escherichia coli [2]; 64 µg/mL (≈ 145 µM) in the assay on Staphylococcus aureus [3]; 256 µg/mL (≈ 582 µM) with Enterococcus faecalis; 256 µg/mL (≈ 582 µM) in the assay on Pseudomonas aeruginosa [4]; more than 16 µg/mL against Aspergillus fumigatus [6]. In addition, the MIC is 128 µg/mL (≈ 291 µM) in the assay on Acinetobacter baumannii; 256 µg/mL (≈ 582 µM) in the assay with Pseudomonas aeruginosa [7]; 256 µg/mL (≈ 582 µM) in the assay on Klebsiella pneumoniae; 32 µg/mL (≈ 72.7 µM) with Staphylococcus aureus [8]; 128 µg/mL (≈ 291 µM) in the assay with Staphylococcus aureus [9]; 256 µg/mL (≈ 582 µM) with Staphylococcus aureus [10]. Also, the Ratio in the assay on Aspergillus fumigatus [5] worked out at 16.

Turning to `O=P(O)(O)C(Nc1ncccn1)c1ccc(F)cc1` (stereo not given), the minimal inhibitory concentration (MIC) was 256 µg/mL (≈ 904 µM) in the assay with Escherichia coli [1]; 128 µg/mL (≈ 452 µM) with Escherichia coli [2]; 256 µg/mL (≈ 904 µM) in the assay with Staphylococcus aureus [3]; 256 µg/mL (≈ 904 µM) in the assay with Enterococcus faecalis; 128 µg/mL (≈ 452 µM) with Pseudomonas aeruginosa [4]; more than 16 µg/mL with Aspergillus fumigatus [6]. Besides, the MIC in the assay on Acinetobacter baumannii worked out at 256 µg/mL (≈ 904 µM); against Pseudomonas aeruginosa [7] it was 256 µg/mL (≈ 904 µM); in the assay on Klebsiella pneumoniae, 256 µg/mL (≈ 904 µM); in the assay with Staphylococcus aureus [8], 128 µg/mL (≈ 452 µM); in the assay with Staphylococcus aureus [9] it was 128 µg/mL (≈ 452 µM); against Staphylococcus aureus [10] it was 256 µg/mL (≈ 904 µM). In addition, in the assay with Aspergillus fumigatus [5], the Ratio is on record as 16.

The record behind these values is ChEMBL document CHEMBL4257553, “Novel organophosphorus aminopyrimidines as unique structural DNA-targeting membrane active inhibitors towards drug-resistant methicillin-resistant Staphylococcus aureus” (Medchemcomm, 2018).
